Experimental data as given in ChEMBL document CHEMBL1145491, “Artemisinins inhibit Trypanosoma cruzi and Trypanosoma brucei rhodesiense in vitro growth” (Antimicrob Agents Chemother, 2007).
pIC50: −log10 of the molar value.

Legend:
[1] = test system: Trypanosoma brucei rhodesiense; assay: Growth inhibition of Trypanosoma brucei rhodesiense trypomastigotes after 72 hrs by Alamar blue assay; assay type: functional, organism-based
Trypanosoma cruzi [2] = assay: Growth inhibition of Trypanosoma cruzi epimastigotes after 72 hrs by Alamar blue assay; assay type: functional, organism-based
Leishmania donovani [3] = assay: Growth inhibition of Leishmania donovani promastigotes after 72 hrs by Alamar blue assay; assay type: functional, organism-based
How it was run: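 Parasites exposed to drug for 72 h; growth read as optical density at 600 nm against drug-free control cultures. Six drug concentrations per run, 2–5 independent runs; mean inhibition plotted against concentration, IC50 and IC90 by linear regression, reported in micromolar with standard errors of the means.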

Leishmania donovani [4] = assay: Antiparasitic activity against Leishmania donovani in hamster assessed as reduction of liver parasite burden at 50 mg/kg, po; assay type: functional; design: scale not given: the % may be the effect or the level left
Leishmania donovani [5] = assay: Antiparasitic activity against Leishmania donovani in hamster assessed as reduction of spleen parasite burden at 50 mg/kg, po; assay type: functional; design: scale not given: the % may be the effect or the level left
Leishmania donovani [6] = assay: Antiparasitic activity against Leishmania donovani in hamster assessed as reduction of spleen parasite burden at 25 mg/kg, po; assay type: functional; design: scale not given: the % may be the effect or the level left
Leishmania donovani [7] = assay: Antiparasitic activity against Leishmania donovani in hamster assessed as reduction of liver parasite burden at 25 mg/kg, po; assay type: functional; design: scale not given: the % may be the effect or the level left
Trypanosoma cruzi [8] = assay: Inhibition of ATPase in Trypanosoma cruzi at 1 uM in presence of calcium; design: scale not given: the % may be the effect or the level left
How it was run: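 T. cruzi membranes were isolated by a protocol adapted from Leishmania. It was started with 2 mM ATP, and released inorganic phosphate was measured colorimetrically.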

Leishmania major [9] = assay: Antiparasitic activity against Leishmania major amastigotes in macrophage assessed as parasite killing at 3 to 30 uM; assay type: functional
[10] = Growth inhibition of human U937 cells at 3 mM; assay type: cell-based, U-937
Leishmania major [11] = assay: Antiparasitic activity against Leishmania major promastigotes assessed as parasite killing at 750 nM; assay type: functional
Leishmania infantum = assay: Antiparasitic activity against Leishmania infantum promastigotes assessed as parasite killing at 1.4 to 382.9 uM; assay type: functional

Work on `COc1ccc2[nH]c([S+]([O-])Cc3ncc(C)c(OC)c3C)nc2c1` (centres undefined) [OMEPRAZOLE] yielded a pIC50 [1] of 3.75, an IC90 [1] of 509 µM and a pIC50 (Trypanosoma cruzi [2]) of 3.75. The IC90 (Trypanosoma cruzi [2]) was 526 µM and the pIC50 (Leishmania donovani [3]) was 3.47.

`C[C@@H]1[C@H](O)[C@@H](C)/C=C/C=C/C=C/C=C/C=C/C=C/C=C/[C@H](O[C@@H]2O[C@H](C)[C@@H](O)[C@H](N)[C@@H]2O)C[C@@H]2O[C@](O)(C[C@@H](O)C[C@@H](O)[C@H](O)CC[C@@H](O)C[C@@H](O)CC(=O)O[C@H]1C)C[C@H](O)[C@H]2C(=O)O` [AMPHOTERICIN B] showed a pIC50 [1] of 5.55, an IC90 [1] of 11.9 µM and a pIC50 (Trypanosoma cruzi [2]) of 5.19. It also gave an IC90 (Trypanosoma cruzi [2]) of 19.6 µM and a pIC50 (Leishmania donovani [3]) of 5.55.

`C[C@H]1[C@@H](O)O[C@@H]2O[C@@]3(C)CC[C@H]4[C@H](C)CC[C@@H]1[C@@]24OO3` [ARTENIMOL] showed a pIC50 [1] of 4.61, an IC90 [1] of 49.6 µM and a pIC50 (Trypanosoma cruzi [2]) of 4.89. For the same molecule, the IC90 (Trypanosoma cruzi [2]) was 49.2 µM, the Activity (Leishmania donovani [4]) was 75% and the Activity (Leishmania donovani [5]) was 75%. For the same molecule, the Activity (Leishmania donovani [6]) was 75% and the Activity (Leishmania donovani [7]) was 75%.

For `N=C(N)c1ccc(OCCCCCOc2ccc(C(=N)N)cc2)cc1` [PENTAMIDINE], the pIC50 [1] was 5.92, the IC90 [1] was 3.7 µM and the pIC50 (Trypanosoma cruzi [2]) was 5.96. For the same molecule, the IC90 (Trypanosoma cruzi [2]) was 4.4 µM and the pIC50 (Leishmania donovani [3]) was 6.00.

`C[C@H]1[C@H](N2CCS(=O)(=O)CC2)O[C@@H]2O[C@@]3(C)CC[C@H]4[C@H](C)CC[C@@H]1[C@@]24OO3` [ARTEMIFONE] gave a pIC50 [1] of 4.65, an IC90 [1] of 44.8 µM and a pIC50 (Trypanosoma cruzi [2]) of 4.63. It also gave an IC90 (Trypanosoma cruzi [2]) of 50.5 µM and a pIC50 (Leishmania donovani [3]) of 4.89.

For `C[C@@H]1CC[C@H]2[C@@H](C)C(=O)O[C@@H]3O[C@@]4(C)CC[C@@H]1[C@]32OO4` [ARTEMISININ], the Activity (Trypanosoma cruzi [8]) was 24.9%, the Activity (Leishmania major [9]) was 50% and the pIC50 [1] was 4.69. The IC90 [1] was 49.1 µM, the pIC50 (Trypanosoma cruzi [2]) was 4.87 and the IC90 (Trypanosoma cruzi [2]) was 46.5 µM. It also gave an inhibition at 3000 µM [10] of under 5%, an Activity (Leishmania major [11]) of 50% and an Activity (Leishmania infantum) of 50%. For the same molecule, the pIC50 (Leishmania donovani [3]) was 4.51.

For `C/C=C(/C)C(=O)O[C@H]1C(C)=C2[C@H]([C@@H]1OC(=O)CCCCCCC)[C@@](C)(OC(C)=O)C[C@H](OC(=O)CCC)[C@@]1(O)[C@H]2OC(=O)[C@@]1(C)O` [THAPSIGARGIN], the Activity (Trypanosoma cruzi [8]) was 25.8%, the pIC50 [1] was 4.52 and the IC90 [1] was 71.9 µM. The pIC50 (Trypanosoma cruzi [2]) was 4.47, the IC90 (Trypanosoma cruzi [2]) was 78.1 µM and the pIC50 (Leishmania donovani [3]) was 4.55.

`C[C@@H]1O[C@@H](O[C@H]2C[C@@H](O)[C@]3(CO)[C@H]4[C@H](O)C[C@]5(C)[C@@H](C6=CC(=O)OC6)CC[C@]5(O)[C@@H]4CC[C@]3(O)C2)[C@H](O)[C@H](O)[C@H]1O` [OUABAIN] gave a pIC50 [1] of under 3.35, an IC90 [1] of 1180 µM and a pIC50 (Trypanosoma cruzi [2]) of under 3.35. The IC90 (Trypanosoma cruzi [2]) was 953 µM and the pIC50 (Leishmania donovani [3]) was under 3.35.
